Measurements taken from ChEMBL document CHEMBL1148329, “Synthesis and structure-activity studies on N-[5-(1H-imidazol-4-yl)-5,6,7,8-tetrahydro-1-naphthalenyl]methanesulfonamide, an imidazole-containing alpha(1A)-adrenoceptor agonist” (J Med Chem, 2004).

Key:
[1] = target: T1, Alpha-1A adrenergic receptor (Oryctolagus cuniculus) (UniProt O02824); assay: Functional agonism of the compounds to constrict tissue containing the alpha-1A adrenergic receptor in rabbit urethra; format: tissue-based
T1 sequence (whole entry): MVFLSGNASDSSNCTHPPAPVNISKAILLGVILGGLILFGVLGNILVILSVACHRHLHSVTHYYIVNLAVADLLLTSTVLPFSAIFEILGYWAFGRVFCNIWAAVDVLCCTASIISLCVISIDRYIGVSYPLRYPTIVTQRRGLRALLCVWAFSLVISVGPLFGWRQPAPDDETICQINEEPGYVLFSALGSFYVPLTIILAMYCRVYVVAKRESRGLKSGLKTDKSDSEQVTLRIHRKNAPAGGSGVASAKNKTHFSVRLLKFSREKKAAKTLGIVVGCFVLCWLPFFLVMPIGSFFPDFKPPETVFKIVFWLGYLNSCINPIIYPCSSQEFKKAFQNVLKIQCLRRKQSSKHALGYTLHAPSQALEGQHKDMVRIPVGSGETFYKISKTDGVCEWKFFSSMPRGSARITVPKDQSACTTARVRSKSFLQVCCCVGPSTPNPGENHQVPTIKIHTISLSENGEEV
Outline: (§1)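 α1-agonist dose–response curves in isolated tissue: rabbit urethra (α1A), rat spleen (α1B), rat aorta (α1D). Agonist potency and efficacy read from the concentration–response curves.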

[2] = target: Alpha adrenergic receptor 1A and 1B (Rattus norvegicus) (UniProt P15823+P43140); assay: Selectivity is ratio of pKi (binding affinity) of alpha-1B receptor to that of alpha-1A receptor.; format: protein assay
[3] = target: Alpha adrenergic receptor 1A and 1D (Rattus norvegicus) (UniProt P23944+P43140); assay: Selectivity is ratio of pKi (binding affinity) of Alpha-1D to that of alpha1A; format: protein assay
[4] = target: T1, Alpha-1A adrenergic receptor (Oryctolagus cuniculus); assay: Efficacy relative to phenylephrine (PE) to constrict tissue containing the alpha-1A adrenergic receptor in rabbit urethra; format: functional, tissue-based; outline: as §1
[5] = target: T2, Alpha-1D adrenergic receptor (Rattus norvegicus, UniProt P23944); assay: In vitro binding affinity towards alpha-1D adrenergic receptor of rat clone in radioligand binding assay
T2 sequence (P23944 whole entry): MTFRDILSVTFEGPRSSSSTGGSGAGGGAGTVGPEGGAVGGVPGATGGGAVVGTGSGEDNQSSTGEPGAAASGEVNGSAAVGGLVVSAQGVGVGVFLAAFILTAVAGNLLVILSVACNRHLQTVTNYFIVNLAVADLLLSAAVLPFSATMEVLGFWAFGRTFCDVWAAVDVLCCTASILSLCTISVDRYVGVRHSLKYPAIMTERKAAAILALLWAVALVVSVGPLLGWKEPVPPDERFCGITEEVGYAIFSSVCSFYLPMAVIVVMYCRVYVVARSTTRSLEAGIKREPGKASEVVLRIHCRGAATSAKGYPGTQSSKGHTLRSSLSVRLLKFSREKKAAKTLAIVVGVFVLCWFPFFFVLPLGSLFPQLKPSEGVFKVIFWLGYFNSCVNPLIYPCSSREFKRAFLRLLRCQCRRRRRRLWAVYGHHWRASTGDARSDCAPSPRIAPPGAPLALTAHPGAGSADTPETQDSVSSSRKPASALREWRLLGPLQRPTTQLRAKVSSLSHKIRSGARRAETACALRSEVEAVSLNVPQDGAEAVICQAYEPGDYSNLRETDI
Outline: (§2)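 Radioligand binding at α1 subtypes: α1A from rat submaxillary gland, α1B hamster clone, α1D rat clone. Run essentially per an earlier method.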

[6] = target: T3, Alpha-1B adrenergic receptor (Mesocricetus auratus, UniProt P18841); assay: In vitro binding affinity towards alpha-1B adrenergic receptor of hamster clone in radioligand binding assay; format: single protein; outline: as §2
T3 sequence (P18841 whole entry): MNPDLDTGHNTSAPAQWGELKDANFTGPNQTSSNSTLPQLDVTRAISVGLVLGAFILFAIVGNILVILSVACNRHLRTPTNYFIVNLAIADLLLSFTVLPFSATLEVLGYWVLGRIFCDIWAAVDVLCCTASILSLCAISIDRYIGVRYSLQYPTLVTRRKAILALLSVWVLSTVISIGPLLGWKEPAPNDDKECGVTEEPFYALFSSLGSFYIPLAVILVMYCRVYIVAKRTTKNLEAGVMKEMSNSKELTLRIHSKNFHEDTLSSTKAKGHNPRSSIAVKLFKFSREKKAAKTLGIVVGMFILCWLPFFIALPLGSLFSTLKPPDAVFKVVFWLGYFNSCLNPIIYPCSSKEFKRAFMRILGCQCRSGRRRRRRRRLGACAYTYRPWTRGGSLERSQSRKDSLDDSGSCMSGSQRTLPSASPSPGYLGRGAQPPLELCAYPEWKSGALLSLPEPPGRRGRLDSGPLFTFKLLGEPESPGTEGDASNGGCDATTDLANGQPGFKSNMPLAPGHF

[7] = target: T4, Alpha-1A adrenergic receptor (Rattus norvegicus, UniProt P43140); assay: In vitro binding affinity towards alpha-1A adrenergic receptor of rat submaxillary gland in radioligand binding assay; outline: as §2
T4 sequence (P43140 whole entry): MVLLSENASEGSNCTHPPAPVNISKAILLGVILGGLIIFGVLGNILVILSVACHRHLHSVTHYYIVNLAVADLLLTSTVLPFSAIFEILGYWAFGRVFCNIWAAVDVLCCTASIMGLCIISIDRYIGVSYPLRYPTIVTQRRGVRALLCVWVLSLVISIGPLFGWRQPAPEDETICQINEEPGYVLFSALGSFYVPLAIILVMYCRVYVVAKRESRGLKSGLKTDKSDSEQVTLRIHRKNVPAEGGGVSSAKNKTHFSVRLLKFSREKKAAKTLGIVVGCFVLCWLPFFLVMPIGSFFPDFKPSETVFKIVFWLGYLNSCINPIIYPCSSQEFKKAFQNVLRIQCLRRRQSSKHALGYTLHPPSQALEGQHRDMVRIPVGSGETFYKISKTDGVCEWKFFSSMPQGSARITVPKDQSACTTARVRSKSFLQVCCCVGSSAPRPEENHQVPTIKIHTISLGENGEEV

Alpha adrenergic receptor 1A and 1B (Rattus norvegicus), sequence (P15823 whole entry, looked up, one chain of several): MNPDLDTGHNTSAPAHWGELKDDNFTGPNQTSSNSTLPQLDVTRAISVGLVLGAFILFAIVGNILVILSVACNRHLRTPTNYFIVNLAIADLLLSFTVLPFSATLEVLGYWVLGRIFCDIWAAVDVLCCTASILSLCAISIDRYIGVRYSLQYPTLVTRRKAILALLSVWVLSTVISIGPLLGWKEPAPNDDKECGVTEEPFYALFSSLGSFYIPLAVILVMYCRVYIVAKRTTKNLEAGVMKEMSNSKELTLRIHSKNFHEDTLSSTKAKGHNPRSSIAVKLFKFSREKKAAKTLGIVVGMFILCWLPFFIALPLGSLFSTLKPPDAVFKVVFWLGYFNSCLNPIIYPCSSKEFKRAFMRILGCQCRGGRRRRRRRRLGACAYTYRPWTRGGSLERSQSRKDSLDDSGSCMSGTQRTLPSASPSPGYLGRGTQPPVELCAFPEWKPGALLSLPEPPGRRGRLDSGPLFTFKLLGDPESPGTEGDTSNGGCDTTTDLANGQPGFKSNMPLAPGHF

Compound	pD2 [1]	Selectivity [2]	Selectivity [3]	Efficacy [4]	Ki [5]	Ki [6]	Ki [7]
CS(=O)(=O)Nc1cccc2c1CCCCC2c1c[nH]cn1 (stereo not given)	4.72	> 7	2	17%	–	–	–
CCS(=O)(=O)Nc1cccc2c1CCCC2c1c[nH]c(C)n1 (stereo not given)	–	> 10	> 10	–	> 10 µM	> 10 µM	–
CCS(=O)(=O)Nc1cccc2c1COC2c1c[nH]cn1 (stereo not given)	–	10	10	–	> 10 µM	> 10 µM	–
CCS(=O)(=O)Nc1cccc(S(=O)(=O)c2c[nH]cn2)c1	–	–	–	–	> 10 µM	> 10 µM	> 10 µM
CCS(=O)(=O)Nc1cccc(Sc2c[nH]cn2)c1	–	–	–	–	> 10 µM	> 10 µM	> 10 µM
CCS(=O)(=O)Nc1cc(F)cc2c1CCCC2c1c[nH]cn1 (stereo not given)	–	> 121	44	–	3.63 µM	> 10 µM	0.0832 µM
CC(C)S(=O)(=O)Nc1cccc2c1CCCC2c1c[nH]cn1 (stereo not given)	5.17	> 9	2	74%	2.04 µM	> 10 µM	1.15 µM
CCS(=O)(=O)Nc1cccc2c1CCCC2CNC (stereo not given)	–	> 7	> 7	–	> 10 µM	> 10 µM	1.38 µM
CCS(=O)(=O)Nc1cccc(CC2CN=CN2)c1 (stereo not given)	–	–	–	–	6.46 µM	10 µM	> 10 µM
CCS(=O)(=O)Nc1cccc(-c2c[nH]cn2)c1	–	–	–	–	> 10 µM	> 10 µM	> 10 µM
Cn1cncc1C1CCCc2c(NS(C)(=O)=O)cccc21 (stereo not given)	–	–	–	–	> 10 µM	> 10 µM	> 10 µM
CCS(=O)(=O)Nc1cccc(CC2CCCN2)c1 (stereo not given)	4.44	> 10	1	17%	0.501 µM	> 10 µM	0.708 µM
CCS(=O)(=O)Nc1cccc2c1CCCC2(O)c1c[nH]cn1 (stereo not given)	–	1	1	–	> 10 µM	> 10 µM	> 10 µM
CS(=O)(=O)Nc1ccc(O)c2c1CCCC2c1c[nH]cn1 (stereo not given)	4.61	> 14	> 14	34%	> 10 µM	> 10 µM	–
CCS(=O)(=O)Nc1cccc(NC2=NCCN2)c1	–	> 3	< 0.04	–	0.355 µM	> 10 µM	2.95 µM
CCS(=O)(=O)Nc1cccc2c1SCCC2c1c[nH]cn1 (stereo not given)	–	10	10	–	> 10 µM	> 10 µM	–
Cc1ccc(NS(C)(=O)=O)c2c1C(c1c[nH]cn1)CCC2 (stereo not given)	4.4	> 26	7	35%	–	> 10 µM	–
O=S(=O)(Nc1cccc2c1CCCC2c1c[nH]cn1)C1CC1 (stereo not given)	5.25	> 19	5	51%	2.69 µM	> 10 µM	0.537 µM
CCS(=O)(=O)Nc1cc(C2CCCCC2)cc2c1CCCC2c1c[nH]cn1 (stereo not given)	–	3	2	–	–	–	–
CS(=O)(=O)Nc1ccc(Cl)c2c1CCCC2c1c[nH]cn1 (stereo not given)	4.35	> 20	6	41%	–	> 10 µM	–
CCCS(=O)(=O)Nc1cccc2c1CCCC2c1c[nH]cn1 (stereo not given)	–	> 6	> 6	–	> 10 µM	> 10 µM	1.7 µM
